From ChEMBL document CHEMBL1156966, “A new cytotoxic tambjamine alkaloid from the Azorean nudibranch Tambja ceutae” (Bioorg Med Chem Lett, 2010)

Columns and labels:
[1] = system: 3T3-L1; assay: Cytotoxicity against mouse 3T3L1 cells after 48 hrs by MTT assay; assay type: cell-based; settings: 3T3-L1, 48 h
Procedure, shortened: (§1)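 Cells exposed 48 h to a range of concentrations, then counted. Viability and proliferation read by MTT, which measures mitochondrial dehydrogenase activity.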

[2] = system: HeLa; assay: Cytotoxicity against human HeLa cells after 48 hrs by MTT assay; assay type: functional, cell-based; procedure, shortened: as §1
[3] = system: C6; assay: Cytotoxicity against rat C6 cells after 48 hrs by MTT assay; assay type: functional, cell-based; settings: C6, 48 h; procedure, shortened: as §1
[4] = system: H9c2; assay: Cytotoxicity against rat H9c2 cells after 48 hrs by MTT assay; assay type: cell-based; settings: H9c2, 48 h; procedure, shortened: as §1
[5] = system: Caco-2; assay: Cytotoxicity against human Caco-2 cells after 48 hrs by MTT assay; assay type: functional, cell-based; settings: Caco-2, 48 h; procedure, shortened: as §1

| Structure (SMILES) | IC50 [1] [µM] | IC50 [2] [µM] | IC50 [3] [µM] | IC50 [4] [µM] | IC50 [5] [µM] |
| --- | --- | --- | --- | --- | --- |
| COC1=CC(c2ccc[nH]2)=N/C1=C/c1[nH]c(-c2ccc[nH]2)cc1OC | 24 | 70 | 7 | 107 | 91 |
| COC1=CC(c2ccc[nH]2)=N/C1=C\NCCC(C)C [TAMBJAMINE K] | 19 | 14.6 | 14 | 2.7 | 0.0035 |
